Data: ChEMBL document CHEMBL2429861, “Chemopreventive and antioxidant activity of 6-substituted imidazo[2,1-b]thiazoles” (Eur J Med Chem, 2013)

Tests used:
RAW264.7 = assay: Cytotoxicity against mouse RAW264.7 cells assessed as cell survival after 20 hrs by SRB assay; details: for inhibition (INH): mouse, raw264.7, 20 h
[1] = tested on: Radical scavenging activity; assay: Antioxidant activity in non-aqueous medium assessed as trolox equivalents of DPPH radical scavenging activity by spectrophotometry; type: functional
Procedure, shortened: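 DPPH radical decolorization by hydrogen-donating scavengers in MeOH or EtOH. Some values could not be determined where the compound's solution colour resembled the DPPH reagent, or where % inhibition versus concentration was not linear.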

[2] = Relative antioxidant activity assessed as resorcinol equivalents of hydroperoxyl scavenging activity at acidic pH by BR oscillating reaction method; type: ADME
Procedure, shortened: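 Briggs–Rauscher oscillating reaction: hydrogen peroxide, acidic iodate, malonic acid and Mn(II) catalyst at about pH 2, with hydroperoxyl radicals as the key intermediates.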

Aromatase [3] = target: T1, Aromatase (Homo sapiens, UniProt P11511); assay: Inhibition of aromatase (unknown origin) using dibenzylfluorscein as substrate incubated with NADP+ for 10 mins prior to substrate addition at 50 uM measured after 30 mins by fluorescence assay; details: 0.5 h
T1 sequence (P11511 whole entry): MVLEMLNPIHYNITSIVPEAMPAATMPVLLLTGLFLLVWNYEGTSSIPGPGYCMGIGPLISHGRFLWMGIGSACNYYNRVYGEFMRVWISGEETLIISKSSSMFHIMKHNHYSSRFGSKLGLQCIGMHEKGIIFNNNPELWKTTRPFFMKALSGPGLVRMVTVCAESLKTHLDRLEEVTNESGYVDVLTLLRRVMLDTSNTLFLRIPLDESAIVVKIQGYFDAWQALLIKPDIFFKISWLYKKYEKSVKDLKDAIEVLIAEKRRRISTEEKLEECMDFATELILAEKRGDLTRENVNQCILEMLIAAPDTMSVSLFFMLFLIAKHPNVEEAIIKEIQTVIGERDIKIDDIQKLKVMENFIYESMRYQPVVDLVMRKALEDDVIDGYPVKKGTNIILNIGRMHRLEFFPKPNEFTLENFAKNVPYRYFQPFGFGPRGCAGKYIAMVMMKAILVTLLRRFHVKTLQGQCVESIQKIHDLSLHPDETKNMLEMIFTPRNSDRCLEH
Procedure, shortened: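 Compounds preincubated 10 min at 37 °C with an NADPH-regenerating system (2.6 mM NADP+, 7.6 mM glucose 6-phosphate, 0.8 U/mL G6PDH, 13.9 mM MgCl2, 1 mg/mL albumin; 50 mM K phosphate, pH 7.4). CYP19 enzyme with […] was added for 30 min at 37 °C. The reaction was stopped with 2 N NaOH and held 24 h at 37 °C, then fluorescence read at ex 485/em 530 nm.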

[4] = target: NAD(P)H dehydrogenase [quinone] 1 (Mus musculus) (UniProt Q64669); assay: Induction of quinone reductase-1 activity in mouse Hepa-1c1c7 cells assessed as induction ratio at 50 uM by MTT assay relative to DMSO-treated control; type: cell-based
NAD(P)H dehydrogenase [quinone] 1 (Mus musculus), sequence (Q64669 whole entry): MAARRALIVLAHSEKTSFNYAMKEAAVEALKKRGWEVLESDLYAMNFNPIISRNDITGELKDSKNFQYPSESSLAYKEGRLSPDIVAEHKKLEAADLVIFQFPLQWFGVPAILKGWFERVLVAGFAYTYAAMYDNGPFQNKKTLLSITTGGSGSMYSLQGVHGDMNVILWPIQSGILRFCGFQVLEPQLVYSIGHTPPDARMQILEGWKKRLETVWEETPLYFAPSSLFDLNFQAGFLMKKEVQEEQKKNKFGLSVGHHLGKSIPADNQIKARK
Procedure, shortened: (§1)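 Hepa 1c1c7 murine hepatoma cells incubated with compounds at […]. Cells were permeabilized with digitonin and QR1 activity measured by MTT reduction to formazan at 595 nm, with a parallel crystal violet protein assay. IR is specific activity versus DMSO control; CD is the concentration doubling activity, determined only where IR >2. Two independent experiments in triplicate.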

[5] = target: T2, Nitric oxide synthase, inducible (Mus musculus) (UniProt P29477); assay: (§2) Inhibition of iNOS-mediated NO production in mouse RAW264.7 cells by Griess assay; type: cell-based
T2 sequence (whole entry): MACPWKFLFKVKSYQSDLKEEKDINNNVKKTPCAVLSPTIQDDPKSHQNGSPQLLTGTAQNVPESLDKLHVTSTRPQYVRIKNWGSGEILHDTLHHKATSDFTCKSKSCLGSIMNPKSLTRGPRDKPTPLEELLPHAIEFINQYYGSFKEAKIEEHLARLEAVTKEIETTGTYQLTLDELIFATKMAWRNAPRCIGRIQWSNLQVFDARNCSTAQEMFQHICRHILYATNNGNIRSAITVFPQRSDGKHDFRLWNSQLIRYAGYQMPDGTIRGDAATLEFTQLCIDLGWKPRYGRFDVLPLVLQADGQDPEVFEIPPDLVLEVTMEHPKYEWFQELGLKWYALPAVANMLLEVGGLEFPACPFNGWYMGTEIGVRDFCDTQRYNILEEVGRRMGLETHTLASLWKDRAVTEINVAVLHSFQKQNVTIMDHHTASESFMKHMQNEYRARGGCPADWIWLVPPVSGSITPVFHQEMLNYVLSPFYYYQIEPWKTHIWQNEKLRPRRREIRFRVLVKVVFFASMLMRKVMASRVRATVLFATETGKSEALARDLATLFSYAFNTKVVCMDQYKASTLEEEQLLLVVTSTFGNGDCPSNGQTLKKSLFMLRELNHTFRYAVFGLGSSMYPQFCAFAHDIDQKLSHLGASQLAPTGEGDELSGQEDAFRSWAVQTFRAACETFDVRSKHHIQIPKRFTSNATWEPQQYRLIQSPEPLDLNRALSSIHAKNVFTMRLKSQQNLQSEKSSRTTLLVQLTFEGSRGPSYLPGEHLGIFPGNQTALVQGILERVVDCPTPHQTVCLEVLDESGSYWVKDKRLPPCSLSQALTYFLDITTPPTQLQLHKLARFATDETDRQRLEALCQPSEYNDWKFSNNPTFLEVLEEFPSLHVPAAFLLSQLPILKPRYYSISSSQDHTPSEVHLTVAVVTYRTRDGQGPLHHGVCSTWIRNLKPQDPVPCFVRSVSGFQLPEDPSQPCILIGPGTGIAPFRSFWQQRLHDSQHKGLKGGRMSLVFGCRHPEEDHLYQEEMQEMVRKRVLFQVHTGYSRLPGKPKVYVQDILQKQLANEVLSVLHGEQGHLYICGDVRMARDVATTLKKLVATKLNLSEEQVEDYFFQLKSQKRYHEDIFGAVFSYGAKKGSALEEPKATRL
Procedure, shortened: (§3)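 RAW 264.7 cells, 1×10^5 per well, held 24 h at 37 °C under 5% CO2. Nitrite in the medium was measured with Griess reagent (sulfanilamide/N-(1-naphthyl)ethylenediamine in H3PO4) at 540 nm against a sodium nitrite standard curve.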

[6] = target: T3, Nitric oxide synthase, inducible (Mus musculus, UniProt P29477); assay: as §2; type: cell-based
T3 sequence (P29477 whole entry): T2 sequence (whole entry)
Procedure, shortened: as §3

[7] = target: NAD(P)H dehydrogenase [quinone] 1 (Mus musculus) (UniProt Q64669); assay: Induction of quinone reductase-1 activity in mouse Hepa-1c1c7 cells expressing TAOc1BPrcI mutant assessed as induction ratio at 50 uM by MTT assay relative to DMSO control; type: cell-based
Liver microsomes [8] = assay: Drug metabolism in human liver microsomes assessed as monooxygenated metabolite after 1.9 mins by UHPLC-MS/MS analysis; type: ADME, Microsome; details: 114 s
Procedure, shortened: (§4)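 Microsomal incubations as for stability (1 mg/mL human liver microsomes, NADPH, 37 °C). Metabolites analysed by UHPLC-MS/MS with a 4.5 min gradient at 0.2 mL/min, recording product ion scans over m/z 100–300.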

[9] = Cytotoxicity against mouse RAW264.7 cells assessed as cell survival at 50 uM after 15 mins by SRB assay; type: cell-based; details: read-out: Survival
Procedure, shortened: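 RAW 264.7 cells were seeded at 1×10^5 per well and held 24 h at 37 °C in 5% CO2. They were then pretreated 15 min with serially diluted compound, followed by LPS (or no LPS) for a further 20 h. Medium was taken for the Griess assay, and cells were fixed with 10% TCA and stained with 0.4% SRB in 1% acetic acid. Bound dye was dissolved in 10 mM Tris and read at 515 nm. Survival is relative to LPS-treated control; two experiments in duplicate.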

[10] = Antioxidant activity assessed as trolox equivalents of ABTS radical scavenging activity at pH 7.4 by spectrophotometry; type: functional
Procedure, shortened: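 TEAC run at pH 7.4; activity reported as mM equivalents of Trolox.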

Aromatase [11] = target: T1, Aromatase; assay: Inhibition of aromatase (unknown origin) using dibenzylfluorscein as substrate incubated with NADP+ for 10 mins prior to substrate addition measured after 30 mins by fluorescence assay
[12] = Half life in human liver microsomes at 1 uM after 1 to 60 mins by UHPLC-MS/MS analysis; type: ADME, Microsome
HEK293 [13] = assay: Inhibition of TNFalpha-induced nuclear factor-kappa-B activation in human HEK293 cells at 50 uM by luciferase reporter gene assay; type: cell-based
[14] = target: NAD(P)H dehydrogenase [quinone] 1 (Mus musculus) (UniProt Q64669); assay: Induction of quinone reductase-1 activity in mouse Hepa-1c1c7 cells assessed as concentration required to double induction activity by MTT assay; type: cell-based
Procedure, shortened: as §1

HEK293 [15] = assay: Cytotoxicity against human HEK293 cells assessed as reduction in cell survival; type: cell-based
Procedure, shortened: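 Same 293/NFkB-Luc cells under the NFkB assay conditions; cytotoxic IC50 taken as the concentration giving 50% cell survival.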

[16] = Inhibition of TNFalpha-induced nuclear factor-kappa-B activation in human HEK293 cells at by luciferase reporter gene assay; type: cell-based
Procedure, shortened: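 Stably transfected 293/NFkB-Luc cells seeded at 20 × 10^3 per well in DMEM with 10% FBS, penicillin/streptomycin and 2 mM L-glutamine for 48 h. Medium was then replaced and cells were given compounds in DMSO plus TNF-α 2 ng/mL (0.14 nM) for 6 h. Cells were lysed and luciferase luminescence read; IC50 is the concentration halving TNF-α-activated activity; […]. Mean ± SD of two experiments in duplicate.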

[17] = target: NAD(P)H dehydrogenase [quinone] 1 (Mus musculus) (UniProt Q64669); assay: Induction of quinone reductase-1 activity in mouse Hepa-1c1c7 cells expressing BPrc1 mutant assessed as induction ratio at 50 uM by MTT assay relative to DMSO control; type: cell-based
[18] = Cytotoxicity against human HEK293 cells assessed as cell survival at 50 uM; type: cell-based; details: read-out: Survival
[19] = target: T2, Nitric oxide synthase, inducible (Mus musculus); assay: Inhibition of iNOS-mediated NO production in mouse RAW264.7 cells at 50 uM by Griess assay; type: cell-based
Liver microsomes [20] = assay: Drug metabolism in human liver microsomes assessed as monooxygenated metabolite by UHPLC-MS/MS analysis; type: ADME, Microsome
Procedure, shortened: as §4

In the case of `Oc1ccc(O)c(-c2cn3ccsc3n2)c1`, the IC50 (RAW264.7; Mus musculus, RAW264.7, 20 h) is reported as 11.6 µM, the “inhibition (INH)” value (RAW264.7) is reported as “Dose-dependent effect” and the Activity [1] is reported as 0.71 µM. It also gave an Activity [2] of 1.032 µM, an inhibition at 50 µM (Aromatase [3]) of 98.6% and a Ratio [4] of 3.8. For the same compound, the inhibition [5] was “Dose-dependent effect”, the IC50 [6] was 6.4 µM and the Ratio [7] was 0.3. For the same compound, the Drug metabolism (Liver microsomes [8]) was “Active”, the viability at 0.25 h, 50 µM [9] was 48.2% and the Activity [10] was 1.29 µM. It also gave an IC50 (Aromatase [11]) of 2.6 µM, a half-life at 1 µM [12] of 5.9 min and an inhibition (HEK293 [13]) of 91%. For the same compound, the CD [14] was 12.1 µM, the IC50 (HEK293 [15]) was 46.5 µM and the IC50 [16] was 2.24 µM. The Ratio [17] was 0.9, the viability at 50 µM [18] was 43.6% and the inhibition [19] was 97.7%.

In the case of `CC(C)NCC(O)COc1cccc2ccccc12` (stereo unspecified) [PROPRANOLOL], the half-life at 1 µM [12] is reported as 20.8 min.

`Cc1ccc(S(=O)(=O)N[C@@H](Cc2ccccc2)C(=O)CCl)cc1` [TPCK] gave an IC50 [16] of 3.8 µM.

Compound `O=c1c(O)c(-c2ccc(O)c(O)c2)oc2cc(O)cc(O)c12` has an Activity [10] of 3.1 µM.

In the case of `Cc1cn2cc(-c3ccc(O)c(O)c3O)nc2s1`, the “inhibition (INH)” value (RAW264.7) is reported as “Dose-dependent effect”, the Activity [1] is reported as 1.38 µM and the Activity [2] is reported as 0.14 µM. For the same compound, the inhibition at 50 µM (Aromatase [3]) was 99.6%, the Ratio [4] was 2.03 and the inhibition [5] was “Dose-dependent effect”. It also gave an IC50 [6] of 6.8 µM, a Ratio [7] of 0.2 and a viability at 0.25 h, 50 µM [9] of 52.3%. The Activity [10] was 3.06 µM, the IC50 (Aromatase [11]) was 3.2 µM and the half-life at 1 µM [12] was 11.2 min. For the same compound, the inhibition (HEK293 [13]) was 97.5%, the CD [14] was 24.6 µM and the IC50 (HEK293 [15]) was 21.2 µM. It also gave an IC50 [16] of 0.53 µM, a Ratio [17] of 1.2 and a viability at 50 µM [18] of 34.3%. For the same compound, the inhibition [19] was 98.8% and the Drug metabolism (Liver microsomes [20]) was “Active”.

`O=c1c(-c2ccc(O)cc2)coc2c([C@@H]3O[C@H](CO)[C@@H](O)[C@H](O)[C@H]3O)c(O)ccc12` [PUERARIN] gave an Activity [2] of 0.192 µM.

In the case of `Oc1cc(O)c2c(c1)O[C@@H](c1ccc(O)c(O)c1)[C@H](O)C2` [(-)-CATECHIN], the Activity [2] is reported as 2.2 µM.
